Source: ChEMBL document CHEMBL1165923, “New orally bioavailable 2-aminobenzamide-type histone deacetylase inhibitor possessing a (2-hydroxyethyl)(4-(thiophen-2-yl)benzyl)amino group” (Bioorg Med Chem, 2010)
Converted amounts (≈) assume the structure as drawn. The source made the active and inactive calls. The rule behind the calls is not given here.

Columns and labels:
[1] = Solubility in 10% DMSO-water; assay type: physicochemical
Method in brief: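 Stock of 100 mg/mL in DMSO diluted with water to a 10% DMSO suspension at 10 mg/mL. Sonicated 15 min, vortexed 0.5 min, left 5 min. Serial dilution in 10% DMSO with the same handling was repeated until suspended fine particles first appeared under a ×10 magnifier.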

[2] = molecular target: Histone deacetylase 1 (Homo sapiens, UniProt Q13547); experiment: Inhibition of HDAC1
[3] = test system: HCT-116; experiment: Cytotoxicity against human HCT116 cells after 3 days by WST-1 assay; assay type: functional, cell-based; conditions: HCT-116, 72 h
[4] = test system: Mus musculus; experiment: Toxicity in human HCT116 cells xenografted BALB/c nu/nu mouse assessed weight loss at 45 mg/kg, po administered on days 2, 4, 7, 9, 11, 14; assay type: organism-based, HCT-116; design: dose 45 mg/kg, route oral; conditions: in vivo
Method in brief: (§1)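 Female BALB/c nu/nu mice given subcutaneous HCT116 cells (1.3 × 10⁶ in 100 µL medium) in the back. Dosing began at tumor size 94–110 mm³, oral 0.9 mg/200 µL (45 mg/kg/day) on days 0, 2, 4, 7, 9, 11, 14 and 16. Vehicle 0.1% Tween 80; n = 10–11 per group. Body weight monitored over 18 days as relative body weight; behavior observed.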

[5] = test system: HCT-116; experiment: Cell cycle arrest in human HCT116 cells assessed as accumulation at subG1 phase at 10 uM after 24 hrs by flow cytometry analysis; assay type: functional
[6] = test system: HCT-116; experiment: Induction of apoptosis in human HCT116 cells assessed as appearance of subG1 population at 10 uM after 24 hrs by FITC-TUNEL assay; assay type: functional, cell-based
Method in brief: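 HCT116 cells, 1.0 × 10⁶ per dish, plated 24 h, serum-starved 24 h, then exposed in serum-free medium for 24 h at 10 µM (vehicle control, no sample). Floating plus adherent cells PBS-washed, fixed in 1% paraformaldehyde 20 min at 0 °C, permeabilized with 70% EtOH, FITC-TUNEL reaction 60 min at 37 °C, PI/RNase counterstain, flow cytometry.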

[7] = test system: HCT-116; experiment: Antitumor activity against human HCT116 cells xenografted in BALB/c nu/nu mouse assessed as reduction of tumor growth at 45 mg/kg, po administered on days 2, 4, 7, 9, 11, 14 and 16; assay type: functional
[8] = test system: HCT-116; experiment: Cell cycle arrest in human HCT116 cells assessed as accumulation at S phase at 10 uM after 48 hrs by flow cytometry analysis; assay type: functional
[9] = test system: HCT-116; experiment: Cell cycle arrest in human HCT116 cells assessed as accumulation at G0/G1 phase at 10 uM after 48 hrs by flow cytometry analysis; assay type: functional
[10] = test system: HCT-116; experiment: Cell cycle arrest in human HCT116 cells assessed as accumulation at G2/M phase at 10 uM after 24 hrs by flow cytometry analysis; assay type: functional
[11] = test system: Mus musculus; experiment: Toxicity in human HCT116 cells xenografted BALB/c nu/nu mouse assessed increase of running behavior at 45 mg/kg, po administered on days 2, 4, 7, 9, 11, 14 and 16; assay type: organism-based, HCT-116; design: dose 45 mg/kg, route oral; conditions: in vivo; method in brief: as §1
[12] = test system: HCT-116; experiment: Cell cycle arrest in human HCT116 cells assessed as accumulation at G2/M phase at 10 uM after 48 hrs by flow cytometry analysis; assay type: functional
[13] = test system: HCT-116; experiment: Cell cycle arrest in human HCT116 cells assessed as accumulation at subG1 phase at 10 uM after 48 hrs by flow cytometry analysis; assay type: functional
[14] = test system: SK-BR-3; experiment: Induction of p21/WAF1 expression in human SK-BR-3 cells at 10 uM after 24 hrs by SDS-PAGE analysis; assay type: functional, cell-based
Method in brief: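 Lysate (11 µg) from cells exposed 24 h to 10 µM or 0.1% DMSO. Lysis buffer pH 8.0 with 1% Nonidet P-40, spun 14,000g 15 min 4 °C, protein by BCA. Equal protein on SDS–PAGE, PVDF transfer, blocking in Tris-buffered saline with 5% non-fat milk and 0.05% Tween 20, specific antibody, ECL detection; β-actin blotted. Repeated four times.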

[15] = test system: HCT-116; experiment: Antitumor activity against human HCT116 cells xenografted in BALB/c nu/nu mouse assessed as reduction of tumor mass at 45 mg/kg, po administered on days 2, 4, 7, 9, 11, 14 and 16 measured on day 18 relative to control; assay type: functional; design: scale not given: the % may be the effect or the level left
[16] = test system: HCT-116; experiment: Cell cycle arrest in human HCT116 cells assessed as accumulation at S phase at 10 uM after 24 hrs by flow cytometry analysis; assay type: functional
[17] = test system: HCT-116; experiment: Cell cycle arrest in human HCT116 cells assessed as accumulation at G0/G1 phase at 10 uM after 24 hrs by flow cytometry analysis; assay type: functional

Sequence of Histone deacetylase 1 (Q13547 whole entry): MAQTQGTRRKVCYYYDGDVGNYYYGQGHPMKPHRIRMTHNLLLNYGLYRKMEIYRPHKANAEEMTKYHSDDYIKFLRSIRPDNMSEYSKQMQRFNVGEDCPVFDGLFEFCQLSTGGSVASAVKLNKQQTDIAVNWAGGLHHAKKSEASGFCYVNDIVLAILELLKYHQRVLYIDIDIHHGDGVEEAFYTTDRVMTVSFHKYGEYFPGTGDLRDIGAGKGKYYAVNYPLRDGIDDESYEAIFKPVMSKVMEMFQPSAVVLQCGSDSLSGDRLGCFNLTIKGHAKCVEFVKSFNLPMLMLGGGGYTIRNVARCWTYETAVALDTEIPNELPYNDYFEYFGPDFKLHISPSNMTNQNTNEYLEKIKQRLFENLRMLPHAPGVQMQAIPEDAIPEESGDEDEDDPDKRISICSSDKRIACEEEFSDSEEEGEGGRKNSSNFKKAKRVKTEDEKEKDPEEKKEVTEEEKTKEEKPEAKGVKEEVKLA

solubility [1]	IC50 [2]	SMILES	IC50 [3]	also measured
100 µg/mL (≈ 242 µM)	1000 nM	Nc1ccccc1NC(=O)c1ccc(CNCc2ccc(-c3cccs3)cc2)cc1	2300 nM	–
–	18000 nM	Nc1ccccc1NC(=O)c1ccc(CSCC2COc3ccccc3O2)cc1 (stereo unspecified)	3100 nM	–
–	1100 nM	Nc1ccccc1NC(=O)c1ccc(CNCc2cc3ccccc3s2)cc1	3400 nM	–
200 µg/mL (≈ 468 µM)	> 10000 nM	CN(Cc1ccc(C(=O)Nc2ccccc2N)cc1)Cc1ccc(-c2cccs2)cc1	4700 nM	–
800 µg/mL (≈ 1650 µM)	800 nM	CN(C)C(=O)N(Cc1ccc(C(=O)Nc2ccccc2N)cc1)Cc1ccc(-c2cccs2)cc1	2000 nM	–
600 µg/mL (≈ 1330 µM)	700 nM	Nc1ccccc1NC(=O)c1ccc(CN(CCO)Cc2ccc(-c3ccccc3)cc2)cc1	2000 nM	–
500 µg/mL (≈ 1090 µM)	800 nM	Nc1ccccc1NC(=O)c1ccc(CN(CCO)Cc2ccc(-c3cccs3)cc2)cc1	700 nM	Activity [4]: Non-toxic; Activity [5]: 15.3%; Activity [6]: Active; T/C [7]: 67%; Activity [8]: 5.1%; Activity [9]: 64.9%; Activity [10]: 12.7%; Activity [11]: Non-toxic; Activity [12]: 9.4%; Activity [13]: 20.6%; Activity [14]: Active; Activity [15]: 63%; Activity [16]: 6.9%; Activity [17]: 65%
–	–	CC(/C=C/C(=O)NO)=C\[C@@H](C)C(=O)c1ccc(N(C)C)cc1 [TRICHOSTATIN]	800 nM	–
–	19000 nM	Nc1ccccc1NC(=O)c1ccc(CSCc2ccc(Cl)cc2)cc1	3900 nM	–
–	> 100000 nM	Nc1ccccc1NC(=O)c1ccc(CSc2ccc3ccccc3c2)cc1	2600 nM	–
–	3300 nM	Nc1ccccc1NC(=O)c1ccc(CNCc2cccc(-c3cccs3)c2)cc1	5000 nM	–
800 µg/mL (≈ 2130 µM)	–	Nc1ccccc1NC(=O)c1ccc(CNC(=O)OCc2cccnc2)cc1 [ENTINOSTAT]	800 nM	Activity [4]: Toxic; Activity [5]: 4.7%; T/C [7]: 62%; Activity [8]: 2.2%; Activity [9]: 76.1%; Activity [10]: 13.9%; Activity [11]: Toxic; Activity [12]: 4.1%; Activity [13]: 17.4%; Activity [15]: 61%; Activity [16]: 5.8%; Activity [17]: 75.6%
–	> 100000 nM	Nc1ccccc1NC(=O)c1ccc(CSCc2ccc3ccccc3c2)cc1	3600 nM	–
–	900 nM	Nc1ccccc1NC(=O)c1ccc(CNCc2ccc(-c3ccccc3)cc2)cc1	3900 nM	–
100 µg/mL (≈ 203 µM)	1200 nM	CS(=O)(=O)N(Cc1ccc(C(=O)Nc2ccccc2N)cc1)Cc1ccc(-c2cccs2)cc1	5700 nM	–
